# Compound activity as filed in PubChem BioAssay.
# The list is not random: actives were taken first. Their share in the collection is about 11%.
# G6PDH counter: L. mesenteroides G6PDH inhibitors, counter-screen for G6PDH-coupled screening assays, biochemical, Leuconostoc mesenteroides enzyme; glucose-6-phosphate dehydrogenase [Leuconostoc mesenteroides]; Purified L. mesenteroides G6PDH, diaphorase/resazurin coupled fluorescence, 45 min; inhibition, % at 5 µM; 200,000 compounds, 0.12% hits; AID 1020, 2008
# Diaphorase inh: diaphorase inhibitors and chemical oxidizers, primary screen, counter-screen for diaphorase-coupled primary assays, biochemical, uHTS, resorufin fluorescence; diaphorase resazurin-to-resorufin fluorescence, NADH, 16 min; bacterial (C. kluyveri) enzyme, not human; inhibition, % at 20 µM; 190,000 compounds, 0.69% hits; AID 1217, 2008;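 active means primary screen inhibition at 20 µM above a set limit, cut at about 50% in these data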;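 further: plate controls were DMSO with full reaction for no effect and wells lacking NADH for full effect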
#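 Test system: Clostridium kluyveri diaphorase enzyme / Quantity: diaphorase at 0.14 U/mL in enzyme working solution / Incubation: 16-min room-temperature incubation before reading / Benchmarks: NADH-free wells as positive control, DMSO-only neutral wells / Signal: resorufin fluorescence 544/590 nm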
# WT yeast gro inh: growth inhibition of WT strain, primary screen, mitochondrial fusion inhibitor project, WT and mutant strains, chemical genetic | mitochondrial fusion phenotypic screen | inhibition, % at 10 µM | 190,000 compounds, 2.1% hits; in the data active means inhibition above about 58%; tested in S. cerevisiae
# Diaph act CS: compounds boosting diaphorase resazurin reduction – biochemical, uHTS, resorufin fluorescence, counter-screen for diaphorase-coupled primary assays, primary screen | Diaphorase/resazurin coupled assay, 16 min; hits give high values; 1 = vehicle wells, 0 = NADH-free wells | activation factor at 20 µM | 190,000 compounds, 0.005% hits;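 active means diaphorase activity raised at least twofold by the compound at 20 µM; inactive means activation factor below 2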
#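 Material: purified diaphorase enzyme from Clostridium kluyveri / Medium: HEPES pH 7.4 buffer with MgCl2 and Tween 20 / Schedule: enzyme reaction of 16 min at room temperature / Measured by: resorufin fluorescence, excitation 544 nm, emission 590 nm / Evaluation: rise in resorufin formation, marking diaphorase activation or chemical reduction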
# Lmaj promast: Leishmania major promastigote growth inhibition, primary screen; inhibition, % at 10 µM; 200,000 compounds, 9% hits; AID 1063, 2008; Leishmania major promastigotes, resazurin fluorescence viability;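 further: promastigotes grown with compound for 44 hours at 28 °C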
# * marks the source's active call; other numbers are inactive results; . = no result given. Unless noted, no stated cut-off is given here; in the data, active means inhibition above about 50%; inactive means the rest.
SMILES,G6PDH counter,Diaphorase inh,WT yeast gro inh,Diaph act CS,Lmaj promast
CCOC(=O)c1cc(C(C)(C)C)oc1CNC(=O)c1c(C)oc2c1CCCC2,7,28,52,0.7,5
COc1cccc(/C=N/NC(=O)c2ccccc2)c1OS(=O)(=O)c1ccccc1,-5,18,-7,0.8,92*
CCN(c1ccccc1)S(=O)(=O)c1ccc(C(=O)OC(C)C(=O)NCCC2=CCCCC2)cc1 (centres undefined),11,22,1,0.8,96*
CCOC(=O)c1c(NC(=O)c2ccc(Cl)cc2)csc1C,-26,8,3,0.9,-4
COc1cc(/C=N/NC(=O)CN(CCc2ccccc2)S(=O)(=O)c2ccc(NC(C)=O)cc2)cc(OC)c1OC,-3,25,-4,0.7,60*
O=C(Cc1ncc(C(F)(F)F)cc1Cl)Nc1ccc(F)cc1,2,9,3,0.9,-5
Cc1cc(C)nc(NC(=NCCc2c[nH]c3ccccc23)NC(=O)Nc2ccc(Cl)c(Cl)c2)n1,6,8,20,0.9,98*
Cc1ccccc1-n1nc(C(=O)c2cccs2)cc(-c2nc3ccccc3[nH]2)c1=N,-1,10,-12,0.9,98*
O=C1NC(c2ccccc2)=C(c2nc3ccccc3s2)C(c2ccc(O)cc2)N1 (centres undefined),1,15,-12,0.9,81*
O=C(NCCCN1CCOCC1)C1Cc2c(ccc3ccccc23)O1 (centres undefined),9,-14,-6,1.1,69*
O=C(Nc1nc(-c2ccccc2)cs1)c1ccccc1NS(=O)(=O)c1ccc(F)cc1,-3,32,78*,0.7,5
CC(=O)/C=C1/C(=O)Nc2ccccc21,12,7,22,0.9,94*
CCS(=O)(=O)c1nc(S(=O)(=O)c2ccc(Cl)cc2)c(N2CCc3ccccc3C2)s1,14,12,-5,0.9,51*
COC(=O)[C@@]1(Cc2ccc(F)cc2)[C@H]2c3cc(C(=O)N4CCCC4)n(CCc4ccc(O)c(O)c4)c3C[C@H]2CN1C(=O)c1ccccc1,25,52*,-3,0.5,100*
O=S(=O)(NCCc1ccncc1)c1ccc(S(=O)(=O)N2CCCCCC2)cc1,6,-5,-10,1,-3
Cc1ccc(Nc2nnc(SCC(=O)Nc3ccc(S(=O)(=O)N4CCOCC4)cc3)s2)cc1,0,23,-11,0.8,40
Cc1cc2ccccn2c1C(=O)c1cccc([N+](=O)[O-])c1,3,12,-5,0.9,-8
CCOCCOCCC(C(=O)OCC)P(=O)(c1ccccc1)c1ccccc1 (centres undefined),-3,7,-3,0.9,-3
Cc1cc(OCC(=O)NC(C)c2ccccc2)ccc1[N+](=O)[O-] (centres undefined),13,22,16,0.8,-1
N#Cc1c(NC(=O)CSc2nnc(-c3ccco3)n2-c2ccccc2)sc2c1CCC2,5,0,-4,1,-3
N#Cc1c(NCCN)nc(NCc2ccccc2)c2c1CCN(Cc1ccccc1)C2,8,-9,.,1.1,97*
CCCCN1C(=O)/C(=C/C=C2\Oc3ccccc3N2CC)SC1=S,8,-2,10,1,-2
CC1CCN(c2ncnc3c2cnn3-c2ccccc2)CC1,-2,11,0,0.9,4
O=C(CSCc1ccccc1)Nc1ccc(Cl)cn1,6,16,26,0.8,0
COc1cc(CN2C(=O)C(NC(=O)c3ccco3)(C(F)(F)F)C3=C2CC(C)(C)CC3=O)cc(OC)c1 (centres undefined),11,24,2,0.8,38
SMILES,G6PDH counter,Diaphorase inh,WT yeast gro inh,Diaph act CS,Lmaj promast
O=C(NC1CCCCC1)NC1CC2CCCC(C1)N2C1CCCC1 (centres undefined),2,5,11,0.9,-7
CCOC(=O)c1[nH]c(C)c(C(=O)N2CCN(C(=O)OCC)CC2)c1CC,-11,2,13,1,-1
Cc1nc(NCCc2ccccc2)c2oc3ccccc3c2n1,1,31,39,0.7,90*
Cc1ccc(NCc2nc3ccccc3n2C)cc1,-1,4,11,1,5
COc1ccc(OCC(O)CNc2ccc(Br)cc2)cc1 (centres undefined),11,32,28,0.7,1
Cc1ccc(C(=O)N(c2ccccc2)C2CC(C)N(C(=O)c3ccco3)c3ccccc32)cc1 (centres undefined),6,20,55,0.8,47
COc1ccc(C(=O)OCC[N+]2(C)CCOCC2)cc1,6,0,4,1,-1
Cc1ccc(S(=O)(=O)NCCSc2nnnn2-c2cc(C)ccc2C)cc1,2,21,8,0.8,100*
Cc1sc2nc[nH]c(=S)c2c1-c1ccccc1,-8,82*,39,0.2,9
CC(C)(C)n1nnnc1C(c1ccccn1)N(Cc1ccccc1)Cc1ccc(Cl)cc1 (centres undefined),4,15,6,0.8,53*
CC1CCC(NCc2ccco2)CC1 (centres undefined),13,2,-10,1,-2
Cc1ccc(-c2cn(-c3ccc(SC(F)F)cc3)c3[n+]2CCC3)cc1,-11,-7,-3,1.1,99*
COc1ccc(-n2c(-c3ccc(Br)cc3)nc(=S)c3c2CCCC3)cc1,-20,18,63*,0.8,-4
O=C(CNCCC1=CCCCC1)Nc1ccc(N2CCCCCC2)cc1,2,1,88,1,85*
Cc1ccc(C(C(=O)NC2CCCCC2)N(C(=O)CCCC(=O)Nc2ccccn2)c2ccc3c(c2)OCCO3)cc1 (centres undefined),15,8,-1,0.9,68*
COc1cc(S(=O)(=O)N(Cc2cccnc2)Cc2ccco2)ccc1-n1cnnn1,5,49,6,0.5,-2
CCCCn1c(NC(C)CC)nc2c1c(=O)[nH]c(=O)n2C (centres undefined),13,7,0,0.9,0
O=C(Cn1c(=O)oc2cc(S(=O)(=O)N3CCc4ccccc43)ccc21)N1CCCCC1,8,15,-7,0.9,98*
O=C(CSc1ncnc2ccccc12)c1ccc2c(c1)OCCO2,-19,-3,10,1,4
COC(=O)c1cccc(-c2ccc(C(c3c(C)[nH][nH]c3=O)c3c(C)[nH][nH]c3=O)o2)c1,30,35,-17,0.6,92*
COc1ccc2cc(-c3[nH]ncc3CN3CCCC3c3nonc3C)ccc2c1 (centres undefined),7,39,-3,0.6,24
CCOC(=O)c1ccc(NC(=S)NCCCN2CCCCC2)cc1,9,-11,-15,1.1,20
CCCCNS(=O)(=O)c1ccc(NC(=O)c2cccs2)cc1,6,10,7,0.9,3
O=C(Nc1cc(C(F)(F)F)ccc1N1CCOCC1)c1ccco1,-12,3,-8,1,-4
COc1ccc(C(=O)OCC(=O)c2ccc(C3CCCCC3)cc2)cc1,-48,16,8,0.8,-1
